From PubChem BioAssay
MT1-MMP txn act: MT1-MMP promoter transcription activation; HT1080 MT1-MMP promoter luciferase reporter, luminescence, overnight; active compounds read high; 86,000 tested, 0.16% active; activation factor at 10 µM;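 active means activation factor of at least 2 for MT1-MMP transcription at 10 µM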
SF-1 act: SF-1 (human) activation | AID 522 | CHO-K1 Gal4-SF-1 LBD luciferase reporter; % increase over DMSO SF-1-specific signal | Q13285 | 65,000 tested, 1.9% active | activation, % at 10 µM;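 active means activation above the mean activation of all tested compounds plus 3 SD, cut at about 50% in these data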
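Assay system: CHO-K1 cells co-transfected with Gal4 DBD–human SF-1 LBD, 5xGal4 luciferase reporter; doses: 10 µM only; incubation: 20 h compound exposure at 37 °C after 1 h cell settling; signal: luciferase light emission; evaluation: percent activation versus DMSO; repeats: one test per compound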
TNAP act mid DEA: activators of human TNAP at intermediate phosphate acceptor; activation factor at 20 µM; purified TNAP, CDP-star luminescence, 100 mM DEA, 30 min; active compounds read high; scale: 0 levamisole-inhibited, 1 vehicle-only enzyme; 64,000 tested, under 10 active; AID 813;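 active means activation factor of at least 2 at 20 µM, relative to controls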
Target sequence (P05186 whole entry, looked up): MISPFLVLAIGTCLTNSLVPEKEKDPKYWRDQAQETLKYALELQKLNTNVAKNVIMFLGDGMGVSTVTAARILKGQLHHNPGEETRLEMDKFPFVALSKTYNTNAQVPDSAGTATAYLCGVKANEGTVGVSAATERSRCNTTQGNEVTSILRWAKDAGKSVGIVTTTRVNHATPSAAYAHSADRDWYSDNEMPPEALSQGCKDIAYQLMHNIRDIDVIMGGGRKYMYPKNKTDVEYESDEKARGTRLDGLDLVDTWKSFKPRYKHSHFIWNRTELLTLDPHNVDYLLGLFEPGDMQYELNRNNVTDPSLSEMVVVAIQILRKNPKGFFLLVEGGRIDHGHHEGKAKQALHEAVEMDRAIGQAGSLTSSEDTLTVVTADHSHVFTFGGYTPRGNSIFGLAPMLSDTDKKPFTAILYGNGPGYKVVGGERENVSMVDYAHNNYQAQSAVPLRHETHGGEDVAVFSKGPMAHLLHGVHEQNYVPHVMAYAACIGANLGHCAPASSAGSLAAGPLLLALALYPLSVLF
RORA act: activates the human nuclear receptor RORA; P35398; CHO-K1 Gal4-RORA LBD luciferase reporter, luminescence; percent increase over mock-subtracted basal signal; activation, % at 10 µM; 65,000 tested, 1.5% active; AID 560;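 active means activation above the mean of all tested compounds plus 3 SD, cut at about 49% in these data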
Ec RNAP inh: inhibitors of Escherichia coli RNA polymerase; E. coli RNA polymerase, fluorescence transcription assay; inhibition, %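 (tested at 10 µM)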; 62,000 tested, 0.2% active; in the data active means inhibition above about 20%
Hits are given with their value; 0 = inactive; - = no result given. This is a sample that favours compounds with a hit; in the whole collection about 2.1% have one here.

SMILES | MT1-MMP txn act | SF-1 act | TNAP act mid DEA | RORA act | Ec RNAP inh
Cc1ccc(-c2nnc(SCC(=O)N3CCCC3)o2)cc1 | 0 | 0 | 0 | 0 | 0
Cc1nn(C)cc1/C=C/C(=O)c1cccs1 | 2.5 | - | - | - | -
CCOC(=O)C1=C(C)N(CCCC(=O)N(Cc2ccc3c(c2)OCO3)C(C(=O)NC(C)(C)C)c2ccc3c(c2)OCO3)C(=O)NC1c1ccc(Br)cc1 (stereo unspecified) | 0 | - | - | - | -
CCn1c(C)c(C(C)=O)c(SC)nc1=S | 0 | - | - | - | -
O=C(Cc1ccc(Br)cc1)c1ccc(O)cc1O | 0 | 83.6 | 0 | 0 | 0
O=C(Nc1ccc(Nc2ccccc2)cc1)c1ccc(Br)o1 | 0 | 0 | 0 | 49 | 0
CC(C)Sc1nnc(Nc2ccccc2)s1 | 0 | 105.8 | 0 | 0 | 0
COCCn1c(C)cc(C(=O)COC(=O)c2cc3c(s2)CCC3)c1C | 0 | 0 | 0 | 0 | 0
Oc1ccc(Cl)cc1CNc1ccc(Br)cn1 | 0 | 89 | 0 | 0 | 0
Cc1c(C(=O)Nc2ccccn2)oc2ccccc12 | 0 | 69 | 0 | 0 | 0
CCC(C)c1ccc(NC(=O)c2cccnc2)cc1 (stereo unspecified) | 0 | 112 | 0 | 93 | 0
O=C(Nc1cccnc1)c1noc2c1CCCC2 | 0 | 0 | 0 | 48.6 | 0
COCCOC(=O)c1[nH]c2c(c1C)C(=O)C(C(=O)OC)C(C)C2 (stereo unspecified) | 0 | 0 | 0 | 56 | 0
CCc1cc2c(=O)c(-c3cscn3)coc2cc1OC | 0 | 0 | 0 | 51.5 | 0
O=C1C(C=NCc2ccccn2)=C(O)c2ccccc21 | 0 | 55 | 0 | 0 | 0
COc1ccc2nc(N3CCCC3)c(C#N)cc2c1 | 0 | 0 | 0 | 0 | 0
Cc1ccc(-c2nnc(SCC(=O)N3CCCC3)o2)cc1C | 0 | 0 | 0 | 58 | 0
CC1CCN(C(=O)c2cc3ccccc3o2)CC1 | 0 | 0 | 0 | 0 | 0
CCNc1nc(N)c(C(=O)c2ccc(Cl)s2)s1 | 0 | 0 | 0 | 49.8 | 0
CNCc1ccccc1OCC(=O)Nc1ccccc1OC | 0 | - | - | - | -
Cc1nc(NC(=O)c2cc3c(s2)CCCCC3)sc1C(=O)N(C)C | 0 | 60 | 0 | 0 | 0
CCOC(=O)N1CCN(CC(=O)Nc2ccc(Oc3ccccc3)cc2)CC1 | 0 | - | - | - | -
CCCN(CCO)Cc1ccc2ccccc2c1 | 0 | - | - | - | -
CCOC(=O)N1CCC(NC(=O)C2CCN(S(=O)(=O)c3c(C)noc3C)CC2)CC1 | - | 0 | 0 | 0 | 0
Cc1cc(NC(=O)c2noc3c2CCCCC3)no1 | 0 | 0 | 0 | 58.4 | 0
SMILES | MT1-MMP txn act | SF-1 act | TNAP act mid DEA | RORA act | Ec RNAP inh
O=C(Nc1ccc2c(c1)OCO2)c1ccc(CN2CCOCC2)cc1 | 0 | 51.7 | 0 | 49.4 | 0
O=C(COc1ccccc1)Nc1cccc(-c2nnc(-c3ccccc3)o2)c1 | 0 | 0 | 0 | 0 | 0
CCN(CC)C(=O)Oc1ccc2c(=O)c(-c3ccc(OC)cc3)coc2c1 | 0 | 71.2 | 0 | 68.7 | 0
O=C(N[C@@H](Cc1ccccc1)C(=O)O)c1cccnc1 | 0 | 0 | 0 | 0 | 0
COc1ccc(C(=O)Nc2ccc3c(c2)nc2n3CCSC2)cc1 | 0 | 57 | 0 | 0 | 0
Cc1ccc(-c2nc3sc4c(c3c(=O)n2N)CC(C)(C)OC4)cc1 | 0 | - | - | - | -
NC(=O)c1sc2nc3c(c(-c4cccs4)c2c1N)CCCCC3 | 0 | - | - | - | -
Cc1ccccc1-c1nc(CN2CCC(C(=O)N3CCN(c4ccccn4)CC3)CC2)c(C)o1 | 0 | 0 | 0 | 0 | 0
Clc1ccc2nc(N3CCCCC3)sc2c1 | 0 | 65 | 0 | 0 | 0
COc1cccc(-c2nc(-c3ccc(NC(=O)c4cccnc4)cc3)no2)c1 | 0 | 55 | 0 | 51 | 0
CCOc1ccc(N2C(=O)c3ccccc3C2O)cc1 (stereo unspecified) | 0 | 69 | 0 | 0 | 0
COc1cccc(-c2noc(-c3cccs3)n2)c1 | 0 | 0 | 0 | 66 | 0
CC(C)Nc1nc(NC(C)C)nc(C(N)=O)n1 | 0 | 0 | 0 | 0 | 0
CC(C)CC(=O)Nc1ccc2oc(-c3ccncc3)nc2c1 | 0 | 55.3 | 0 | 0 | 0
Cc1nc(NC(=O)CSc2ccccc2N)sc1C | 0 | 0 | 0 | 0 | 0
Cn1c(SCC(=O)N2CCOCC2)nnc1-c1cnccn1 | 0 | 0 | 0 | 0 | 0
COC(=O)c1cc(-c2ccccc2)n(CCNC(=O)CCCCCN2C(=O)NC(c3ccc(-c4ccccc4)cc3)C(C(=O)OCc3ccccc3)=C2C)c1C (stereo unspecified) | 0 | - | - | - | -
O=C(NCCN1CCCC1)c1ccc(CS(=O)(=O)c2c(Cl)cccc2Cl)o1 | 0 | 0 | 0 | 0 | 0
c1ccc(Cn2ncc3c(NCc4ccco4)ncnc32)cc1 | 0 | 0 | 0 | 0 | 0
CCc1c2c(nc3cccc(OC)c13)OC(CC)C2 (stereo unspecified) | 0 | - | - | - | -
CC1CC(C)CN(CCCNC(=O)CNC(=O)Cn2ccc3ccccc3c2=O)C1 (stereo unspecified) | 0 | 0 | 0 | 0 | 0
Cc1nc2ccc(Cl)cc2nc(C)/c1=N\O | 0 | 52 | 0 | 0 | 0
COc1ccc2c(c1)CCc1c(C(=O)N3CCCCCC3)noc1-2 | 0 | 56.9 | 0 | 0 | 0
COC(=O)[C@@H]1C[C@H]2CC[C@H](O)C[C@H]2N1Cc1ccc(N2CCOCC2)cc1 | 0 | - | - | - | -
Clc1nc2sccn2c1/C=N/n1cnc2ccccc21 | 0 | 0 | 0 | 52 | 0
SMILES | MT1-MMP txn act | SF-1 act | TNAP act mid DEA | RORA act | Ec RNAP inh
OCc1cn(-c2ccccc2)nc1-c1ccc2c(c1)OCCO2 | 2.1 | 0 | 0 | 73 | 0
Cc1cc(C(=O)CSc2nncs2)c(C)n1-c1ccc2c(c1)OCO2 | 0 | 69 | 0 | 0 | -
C=CCNc1ncnc2c1cnn2-c1ccc(Cl)cc1 | 0 | 50 | 0 | 0 | 0
CCOc1ccc(-c2nnc(SCC(=O)N3CCOCC3)o2)cc1 | 0 | 0 | 0 | 52 | 0
COc1ccccc1NC(=O)CCN1CCN(CCC(=O)Nc2ccccc2OC)CC1 | 0 | 0 | 0 | 0 | 0
COc1cc2c(cc1OC)CN(C(=O)CSc1nnc3scc(-c4ccccc4)n13)CC2 | - | 0 | 0 | 0 | 0
Cc1nc(N)sc1-c1csc(Nc2ccccn2)n1 | 0 | 0 | 0 | 57.1 | -
CCOC(=O)c1[nH]c(C)c(C(=O)Nc2ccccc2F)c1C | 0 | 83 | 0 | 110 | 0
COc1ccc(N(C(=O)Cn2nnc3ccccc32)C(C(=O)NCc2ccco2)c2ccc(C)o2)cc1 (stereo unspecified) | 0 | 0 | 0 | 0 | 0
COc1cc(NC(=O)c2cc3sccc3n2C)cc(OC)c1 | 2.1 | 106.5 | 0 | 61.0 | 0
O=c1c2sc3nc(N4CCOCC4)c4c(c3c2ncn1Cc1ccco1)CCCC4 | 0 | 0 | 0 | 0 | 0
c1ccn2cc(CSc3nnc4ccccn34)nc2c1 | 0 | 58 | 0 | 57 | 0
COc1ccccc1-c1noc(-c2ccccc2)n1 | 0 | 64.6 | 0 | 0 | 0
CCOC(=O)CC(=O)CSc1nc2c(cc1C#N)CCCCC2 | 0 | 59 | 0 | 0 | 0
